The values below come from ChEMBL document CHEMBL4359827 (ACS Med Chem Lett, 2019).

Data set [1] has as its target Tryptophan 2,3-dioxygenase (Homo sapiens, UniProt P48775). Nature of the data set: Inhibition of human TDO expressed in Escherichia coli Rosetta measured after 1 hr microplate reader analysis.
Data set [2] concerns the target T1, Indoleamine 2,3-dioxygenase 1 (Homo sapiens, UniProt P14902). Briefly: Inhibition of human IDO1 expressed in Escherichia coli Rosetta measured after 1 hr by microplate reader analysis.
For data set [3], the target named is T1, Indoleamine 2,3-dioxygenase 1. Briefly: Inhibition of IDO in human HeLa cells using tryptophan as substrate measured after 48 hrs in presence of INF gamma microplate reader analysis. In kind it is cell-based.
The subject of data set [4] is MC-38. Nature of the data set: Synergistic antitumour activity against MC38 cells xenografted in humanized PD1 transgenic mouse assessed as tumour growth inhibition at 20 to 50 mg/kg, po bid for 14 days pretreated with SHR-1210 at 5 mg/kg, ip qod for 8 days by digital caliper method relative to control. For orientation: Xenograft models place foreign cells or tissue in a host animal.

The test system of data set [5] is MC-38. Briefly: Antitumour activity against MC38 cells xenografted in humanized PD1 transgenic mouse assessed as tumour growth inhibition at 20 mg/kg, po bid for 14 days by digital caliper method relative to control. Format: functional. The note with it: MC-38, po, 336 h, read-out: TGI. The method, boiled down:
(§1)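 MC38 tumors implanted in hPD1 transgenic mice. Compound given orally at 20 or 50 mg/kg, bid × 14. Tumor growth inhibition (TGI) was calculated against control. Body weight was monitored.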

A short description of data set [6]: Half-life in Sprague-Dawley rat at 10 mg/kg via oral gavage measured upto 24 hrs. Format: ADME, organism-based. The note with it: in vivo.
Another data set concerns Mus musculus. Briefly: Reduction in plasma kynurenine levels in C57BL/6 mouse at 100 mg/kg, s.d ig measured after 2 hrs relative to control. Format: ADME, organism-based. Also on record: scale not given: the % may be the effect or the level left. The note with it: in vivo, po.
The nature of data set [7]: Half-life in rat liver microsomes. In kind it is ADME, Microsome. (Liver microsomes are vesicles of endoplasmic reticulum, rich in cytochrome P450 enzymes.)
The nature of data set [8]: AUC in C57BL/6 mouse at 10 mg/kg via oral gavage measured upto 24 hrs. Conditions: in vivo. Format: ADME, organism-based. Also on record: time < 24 hr, dose 10 mg/kg, route oral.
Data set [9] in a line: Half-life in Beagle dog at 2 mg/kg via oral gavage measured upto 24 hrs. Format: ADME, organism-based, Canis lupus familiaris. The note with it: in vivo.
The nature of data set [10]: Cmax in Beagle dog at 2 mg/kg via oral gavage measured upto 24 hrs. Format: ADME, organism-based, Canis lupus familiaris. Also on record: dose 2 mg/kg, route oral. The note with it: in vivo.
Data set [11] can be described thus: Half-life in human liver microsomes. Format: ADME, Microsome.
The nature of data set [12]: Oral bioavailability in C57BL/6 mouse at 10 mg/kg measured upto 24 hrs. In kind it is ADME, organism-based. Conditions: in vivo.
The nature of data set [13]: AUC in Sprague-Dawley rat at 10 mg/kg via oral gavage measured upto 24 hrs. In kind it is ADME, organism-based. Also on record: time < 24 hr, dose 10 mg/kg, route oral. Conditions: in vivo.
Data set [14] can be described thus: Half-life in C57BL/6 mouse at 10 mg/kg via oral gavage measured upto 24 hrs. In kind it is ADME, organism-based. Conditions: in vivo.
The nature of data set [15]: Oral bioavailability in Beagle dog at 2 mg/kg measured upto 24 hrs. Conditions: in vivo. Format: ADME, organism-based, Canis lupus familiaris.
The test system of data set [16] is MC-38. Nature of the data set: Antitumour activity against MC38 cells xenografted in humanized PD1 transgenic mouse assessed as tumour growth inhibition at 50 mg/kg, po bid for 14 days by digital caliper method relative to control. Format: functional. Conditions: MC-38, po, 336 h, read-out: TGI. The method, boiled down: as §1
Data set [17] can be described thus: Cmax in Sprague-Dawley rat at 10 mg/kg via oral gavage measured upto 24 hrs. Format: ADME, organism-based. Also on record: dose 10 mg/kg, route oral. The note with it: in vivo.
Data set [18] is described as follows: AUC in Beagle dog at 2 mg/kg via oral gavage measured upto 24 hrs. In kind it is ADME, organism-based, Canis lupus familiaris. Also on record: time < 24 hr, dose 2 mg/kg, route oral. Conditions: in vivo.
Data set [19] can be described thus: Cmax in C57BL/6 mouse at 10 mg/kg via oral gavage measured upto 24 hrs. The note with it: in vivo. Also on record: dose 10 mg/kg, route oral. In kind it is ADME, organism-based.
Data set [20] in a line: Protein binding in dog plasma measured after 2 to 6 hrs by rapid equilibrium dialysis. In kind it is ADME, cell-free, Canis lupus familiaris. Conditions: read-out: PPB (converted). In general terms: In equilibrium dialysis only unbound substance equilibrates across the membrane.
Data set [21] is described as follows: Protein binding in human plasma measured after 4 hrs by rapid equilibrium dialysis. In kind it is ADME, cell-free. The note with it: read-out: PPB (converted).
A short description of data set [22]: Protein binding in mouse plasma measured after 2 to 6 hrs by rapid equilibrium dialysis. Format: ADME, cell-free. The note with it: read-out: PPB (converted).
The nature of data set [23]: Oral bioavailability in Sprague-Dawley rat at 10 mg/kg measured upto 24 hrs. Conditions: in vivo. Format: ADME, organism-based.

pIC50: −log10 of the molar value.

T1 sequence (P14902 whole entry): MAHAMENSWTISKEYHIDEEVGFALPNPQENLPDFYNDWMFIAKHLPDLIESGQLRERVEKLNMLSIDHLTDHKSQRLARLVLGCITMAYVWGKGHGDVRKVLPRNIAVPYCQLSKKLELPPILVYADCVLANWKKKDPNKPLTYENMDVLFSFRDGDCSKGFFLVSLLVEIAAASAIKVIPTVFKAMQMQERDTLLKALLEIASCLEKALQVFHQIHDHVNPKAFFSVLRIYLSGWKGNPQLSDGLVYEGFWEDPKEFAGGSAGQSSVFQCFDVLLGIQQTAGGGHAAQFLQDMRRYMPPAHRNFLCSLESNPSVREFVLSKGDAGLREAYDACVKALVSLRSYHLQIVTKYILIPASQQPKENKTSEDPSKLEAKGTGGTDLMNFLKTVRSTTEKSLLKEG
Sequence of Tryptophan 2,3-dioxygenase (P48775 whole entry): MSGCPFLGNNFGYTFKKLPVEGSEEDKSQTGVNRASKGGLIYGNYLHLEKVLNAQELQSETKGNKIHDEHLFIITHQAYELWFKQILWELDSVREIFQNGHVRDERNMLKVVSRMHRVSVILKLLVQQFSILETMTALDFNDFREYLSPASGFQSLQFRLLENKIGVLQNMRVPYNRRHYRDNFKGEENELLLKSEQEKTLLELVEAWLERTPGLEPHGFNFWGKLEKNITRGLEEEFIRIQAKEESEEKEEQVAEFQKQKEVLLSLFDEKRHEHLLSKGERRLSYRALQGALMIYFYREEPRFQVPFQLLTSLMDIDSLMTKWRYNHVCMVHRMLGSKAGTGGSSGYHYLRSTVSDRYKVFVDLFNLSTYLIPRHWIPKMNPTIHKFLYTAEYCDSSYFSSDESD

As usually defined, the pIC50 is the IC50 on a negative log10 scale, so that one unit is a factor of ten. With `Fc1cccc2c1C(C1CCCC1)n1cncc1-2` (stereo not drawn), the pIC50 in data set [1] was 7.02; in data set [2] it was 6.12; in data set [3], 5.91.

Consider `Fc1cccc2c1C(c1ccccc1)n1cncc1-2` (stereo not drawn), for which the pIC50 in [1] is 6.43; in [2], 5.56.

As to `Fc1cccc2c1C(C1CCNCC1)n1cncc1-2` (stereo not drawn), the pIC50 in data set [1] and in [2] was less than 5.00 throughout.

In the case of `Fc1cccc2c1C(C1CCN(c3ccc(N4CCOCC4)cc3)CC1)n1cncc1-2` (stereo not drawn), the figures for the pIC50 in data set [1], in [2] and in data set [3] were 5.99, 6.45 and 5.77, respectively.

Consider `Fc1cccc2c1C(C1CCN(c3ccc(-c4cccnc4)cc3)CC1)n1cncc1-2` (stereo not drawn), for which the pIC50 is 6.74 in data set [1], 7.15 in data set [2] and 6.62 in data set [3].

In the case of `Cc1cc(-c2cnn(C)c2)ccc1N1CCC(C2c3c(F)cccc3-c3cncn32)CC1` (stereo not drawn), the negative logarithm of the IC50 (pIC50) is 6.65 in [1], 7.70 in data set [2] and 6.16 in [3].

As to `Fc1cccc2c1C(Cc1ccccc1)n1cncc1-2` (stereo not drawn), the figures for the pIC50 in [1] and in [2] were 6.10 and 5.56, respectively.

Regarding `Fc1cccc2c1C(C1CCOCC1)n1cncc1-2` (stereo not drawn), the pIC50 was 6.72 in [1], 6.01 in data set [2] and 5.27 in [3].

Regarding `O[C@H](C[C@H]1c2c(F)cccc2-c2cncn21)[C@H]1CC[C@H](O)CC1` [NAVOXIMOD], in data set [1], the pIC50 was 6.61.

In the case of `Cc1cc(N2CCC(C3c4c(F)cccc4-c4cncn43)CC2)ccc1-c1cnn(C)c1` (stereo not drawn), the pIC50 in data set [1] is 6.94; in [2], 7.85; in data set [3], 6.92.

A word on the TGI: it is the reduction of tumour growth relative to the control group. In general, half-life refers to how long it takes for the measured level to halve. What is called AUC is concentration integrated over time. By Cmax is commonly meant the maximum level reached in the sampled fluid or tissue. What is called bioavailability is dose-corrected exposure relative to a reference, in per cent. For `Cn1cc(-c2ccc(N3CCC([C@H]4c5c(F)cccc5-c5cncn54)CC3)cc2)cn1`, the TGI with MC-38 [4] is more than 90%. Besides, the inhibition in vivo at 20 mg/kg in the data set with MC-38 [5] is 39%. Besides, the half-life in data set [6] was 1.22 h; in data set [7], 2.37 h; in data set [9], 6.49 h; in data set [11], 2.45 h; in data set [14] it was 4.55 h. The Activity in the data set with Mus musculus was determined as 57%. In addition, the AUC at 24 h was 29.1 µg·h/mL in data set [8], 6.13 µg·h/mL in [13] and 1.34 µg·h/mL in data set [18]. The Cmax in data set [10] stood at 0.166 µg/mL; in data set [17] it was 1.85 µg/mL; in data set [19], 3.6 µg/mL. Further, the bioavailability turned out to be 59.6% in data set [12], 27.3% in data set [15] and 60.3% in data set [23]. In the data set on MC-38 [16], the inhibition in vivo at 50 mg/kg is 78%. For the same compound, the fraction unbound in data set [20] was 0.008; in data set [22] it was 0.004. In addition, the fraction unbound at 4 h in [21] is 0.003.

In the case of `Fc1cccc2c1C(C1CCN(c3ccc(-c4ccncc4)cc3)CC1)n1cncc1-2` (stereo not drawn), the negative logarithm of the IC50 (pIC50) was 6.45 in [1], 7.48 in data set [2] and 6.55 in [3].

With `Fc1cccc2c1C(C1CCN(c3ccccc3)CC1)n1cncc1-2` (stereo not drawn), the pIC50 in [3] was 6.26.

`O=C(c1ccccc1)N1CCC(C2c3c(F)cccc3-c3cncn32)CC1` (stereo not drawn): the pIC50 is 5.89 in [1] and 5.45 in data set [2].

In data set [1], `Cn1cc(-c2cccc(N3CCC(C4c5c(F)cccc5-c5cncn54)CC3)c2)cn1` (stereo not drawn) showed a pIC50 of 6.19.

For `Cn1cc(-c2cnc(N3CCC(C4c5c(F)cccc5-c5cncn54)CC3)nc2)cn1` (stereo not drawn), the pIC50 was 6.24 in data set [1], 6.95 in data set [2] and 6.49 in data set [3].

On to `Cn1ccc2ccc(N3CCC(C4c5c(F)cccc5-c5cncn54)CC3)cc21` (stereo not drawn), for which the values for the pIC50 in data set [1], in data set [2] and in data set [3] were 6.42, 7.57 and 6.69, respectively.

Take `Fc1cccc2c1C(C1CCN(c3nc4ccccc4s3)CC1)n1cncc1-2` (stereo not drawn): the pIC50 in data set [1] is 6.71; in data set [2], 7.72; in data set [3], 6.36.

On to `Fc1cccc2c1C(C1CCN(c3nccs3)CC1)n1cncc1-2` (stereo not drawn), for which the pIC50 in data set [1] is 6.23; in [2], 6.53; in data set [3], 6.24.

For the compound `Fc1cccc2c1C(C1CCCCC1)n1cncc1-2` (stereo not drawn), the pIC50 in data set [1] is 7.07; in data set [2], 6.97; in data set [3] it was 6.25.
